The source made the active and inactive calls. Unless noted, the rule behind the calls is not given here.

Test [1] deals with Pantothenate synthetase (Mycobacterium tuberculosis (strain ATCC 25618 / H37Rv)) (UniProt P9WIL5). The experiment in a line: Recombinant Mtb pantothenate synthetase (PanC) inhibitors, coupled enzyme, confirmatory (AID 375).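 Note: 0% = full reaction with vehicle and 100% = no enzyme background.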 The note with it: coupled enzyme assay; at 10 µM, stronger effect = higher value.
Sequence of Pantothenate synthetase (Mycobacterium tuberculosis (strain ATCC 25618 / H37Rv)) (P9WIL5 whole entry, looked up): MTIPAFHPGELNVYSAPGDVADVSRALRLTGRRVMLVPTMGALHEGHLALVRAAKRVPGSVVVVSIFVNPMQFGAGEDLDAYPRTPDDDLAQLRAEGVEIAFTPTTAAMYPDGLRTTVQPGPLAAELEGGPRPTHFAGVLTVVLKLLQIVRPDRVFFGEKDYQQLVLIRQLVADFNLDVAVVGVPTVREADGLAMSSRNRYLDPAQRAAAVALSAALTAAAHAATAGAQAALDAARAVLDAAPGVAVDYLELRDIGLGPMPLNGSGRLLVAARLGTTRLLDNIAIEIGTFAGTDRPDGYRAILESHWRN
Test [2] in a line: reducers of endogenous Her2 protein level, primary screen, SKBR3 breast tumor cells, AlphaScreen, ATP viability (AID 461;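 active = Her2 level under about 52% in both replicate screens, with viability over 70% of control, limit read from the data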;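 for Her2 level: lower value means less Her2 protein in the cells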;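 for viability: percent of carrier control wells set as 100% viability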). The note with it: 18-24 h, measured here: SKBR3 viability, ATP luminescence, at 10 µM. (Bead proximity is the source of the signal in Alpha formats.)
The target in test [3] is Receptor tyrosine-protein kinase erbB-2 (Homo sapiens) (UniProt P04626). The description is as above. The note with it: 18-24 h, at 10 µM, stronger effect = lower value.
Sequence of Receptor tyrosine-protein kinase erbB-2 (Homo sapiens) (P04626 whole entry, looked up): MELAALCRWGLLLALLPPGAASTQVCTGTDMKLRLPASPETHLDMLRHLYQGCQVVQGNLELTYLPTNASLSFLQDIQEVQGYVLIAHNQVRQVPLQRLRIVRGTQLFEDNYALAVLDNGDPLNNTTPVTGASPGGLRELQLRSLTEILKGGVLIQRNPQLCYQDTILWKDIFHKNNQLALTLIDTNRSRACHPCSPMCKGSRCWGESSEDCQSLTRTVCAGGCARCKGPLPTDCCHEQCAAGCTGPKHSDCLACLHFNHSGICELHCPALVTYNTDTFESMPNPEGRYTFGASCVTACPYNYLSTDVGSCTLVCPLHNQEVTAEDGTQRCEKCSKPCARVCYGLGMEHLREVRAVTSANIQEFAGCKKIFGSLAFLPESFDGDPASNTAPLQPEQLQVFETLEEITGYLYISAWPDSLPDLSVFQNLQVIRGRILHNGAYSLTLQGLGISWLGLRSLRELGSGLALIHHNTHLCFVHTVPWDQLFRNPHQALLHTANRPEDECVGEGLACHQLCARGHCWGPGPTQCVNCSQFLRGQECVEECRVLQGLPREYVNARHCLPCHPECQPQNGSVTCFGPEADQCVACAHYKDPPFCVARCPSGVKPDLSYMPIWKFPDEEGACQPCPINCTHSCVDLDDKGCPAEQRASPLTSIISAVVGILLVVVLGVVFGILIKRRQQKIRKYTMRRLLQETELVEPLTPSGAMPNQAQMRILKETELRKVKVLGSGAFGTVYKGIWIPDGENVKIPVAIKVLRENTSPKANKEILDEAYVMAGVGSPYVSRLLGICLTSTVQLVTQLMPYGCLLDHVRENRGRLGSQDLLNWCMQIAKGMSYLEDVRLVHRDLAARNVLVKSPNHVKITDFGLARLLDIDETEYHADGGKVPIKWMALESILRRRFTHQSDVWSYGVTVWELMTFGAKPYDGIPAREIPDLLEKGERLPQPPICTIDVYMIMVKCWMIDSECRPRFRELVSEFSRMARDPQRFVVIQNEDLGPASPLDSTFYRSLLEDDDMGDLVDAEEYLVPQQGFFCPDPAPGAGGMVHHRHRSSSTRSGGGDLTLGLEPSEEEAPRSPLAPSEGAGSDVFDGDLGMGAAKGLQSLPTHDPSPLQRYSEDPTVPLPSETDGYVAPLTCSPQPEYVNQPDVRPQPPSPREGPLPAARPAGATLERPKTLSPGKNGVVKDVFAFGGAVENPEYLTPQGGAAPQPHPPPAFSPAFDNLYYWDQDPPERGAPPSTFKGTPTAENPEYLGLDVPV
Test [4] in a line: SK-BR-3 cell growth inhibitors, pilot screen, 24 h, human (AID 572;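 active = viability at or below 10% of carrier control in both of two separate runs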;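 note: compound exposure lasted between 18 and 24 h rather than exactly 24 h; 100% = carrier-treated control wells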). The note with it: SK-BR-3 viability, CellTiter-Glo luminescence, at 10 µM, stronger effect = lower value. On the technique in general: ATP-based viability assays read luminescence as a measure of living cells.
The nature of test [5]: HUVEC growth inhibition – cell-based, human, primary screen (AID 575;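 active = viability at or below 30% in both replicate assays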;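 note: 100% = median of untreated cell wells with 0.1% DMSO on each plate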). The note with it: HUVEC proliferation, CellTiter-Glo luminescence, 72 h; at 10 µM; stronger effect = lower value. In outline:
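Material: primary human umbilical vein endothelial cells / Schedule: 72 h exposure, 37 °C, 5% CO2, 30 min RT equilibration / Signal: ATP-based CellTiter-Glo luminescent read / Read-out basis: percent of median DMSO-control luminescence / Control set: 32 DMSO-only cell-control wells (high), 32 MePR drug-control wells (low) per plate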

Test [6] is described as follows: growth inhibitors of H69AR lung tumor, primary screen, human, duplicate replicates (AID 580;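 active = viability at or under a set limit in both replicates, limit being median viability minus 3 SD, cut at about 48% in these data, passing the limit was not always enough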;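 note: 100% = mean luminescence of untreated wells and 0% = no signal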). The note with it: H69AR lung tumor cells viability, ATP luminescence, 72 h; at 10 µM; stronger effect = lower value.
Test [7] is described as follows: reversal of MRP1-mediated doxorubicin resistance, pilot screen, H69AR cells, doxorubicin co-treatment (AID 601;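 active = viability loss from added drug above about 55%, and viability with drug at most 40%, in both replicates, limit read from the data, passing the limit was not always enough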). The note with it: CellTiter-Glo, 72 h, at 10 µM; for differential viability (reversal): stronger effect = higher value.
A short description of test [8]: 384-well plate pilot, post-Golgi transport modulator project, inhibition of yeast transport mutant growth (AID 636; in the data active = inhibition above about 31%). The note with it: absorbance 615 nm, about 18 h, stronger effect = higher value.
Test [9] can be described thus: growth suppression of yeast trafficking mutant, preliminary HTS, modulators of trafficking downstream of Golgi apparatus project, 1536-format plate, OD 615 nm (AID 637; in the data active = inhibition above about 30%). The note with it: yeast transport mutant growth, absorbance 615 nm, 18 h; stronger effect = higher value.
Where [10] appears, read: H69AR cells + 2 uM doxorubicin, measured here: viability with 2 uM doxorubicin, stronger effect = lower value.
Setting [11] is: H69AR cells, compound alone cytotoxicity.

In general, inhibition refers to the change of the read-out against control, counted positive when it falls. What is called viability is a read-out of living cells in per cent, often relative to untreated cells. Take `O=C(Cc1ccccc1)OC(COCc1ccccc1)CN1CCOCC1` (stereo unspecified): the inhibition is 3% (inactive) in test [1], -7.47% (inactive) in test [8] and -0.98% (inactive) in [9]. Moreover, the viability in test [2] was 83%; in test [4], 83% (inactive); in [5], 88.3% (inactive); in test [6] it was 94.2% (inactive); in test [7] (setting [10]) it was 89.4%; in [7] (setting [11]), 94.2%. In addition, the Her2 level in test [3] is 99% (inactive). The differential viability (reversal) in test [7] (H69AR cells + 2 uM doxorubicin) is 4.79% (inactive).
Turning to `CCN1CCN(c2ncnc3ccc(Br)cc23)CC1`, the inhibition in test [1] was 0% (inactive); in [8], -0.79% (inactive); in [9], 5.25% (inactive). Besides, the viability in test [2] was 100%; in [4], 100% (inactive); in test [5], 59.2% (inactive); in [6] it was 91.2% (inactive); in test [7] (setting [10]), 100%; in test [7] (setting [11]), 91.2%. In addition, the Her2 level in [3] was 110% (inactive). In addition, the differential viability (reversal) in test [7] (H69AR cells + 2 uM doxorubicin) was -8.96% (inactive).
Regarding `CCNc1ccc(P(=S)(N(C)C)N(C)C)cc1`, the inhibition in test [1] was 1% (inactive); in test [8], -7.92% (inactive); in test [9], -4.6% (inactive). The viability in test [2] is 91%; in test [4] it was 91% (inactive); in test [5], 115% (inactive); in test [6], 88.2% (inactive); in test [7] (setting [10]), 105%; in [7] (setting [11]), 88.2%. The Her2 level in test [3] was 93% (inactive). The differential viability (reversal) in test [7] (H69AR cells + 2 uM doxorubicin) is -16.7% (inactive).
In the case of `Cc1ccc(O)c(CN2CCN(c3ccccc3)CC2)c1`, the inhibition was 13% (inactive) in test [1], -8.38% (inactive) in [8] and 1.33% (inactive) in test [9]. Moreover, the viability in test [2] is 94%; in test [4] it was 94% (inactive); in [5] it was 101% (inactive); in [6], 85.5% (inactive); in test [7] (setting [10]) it was 74%; in test [7] (setting [11]), 85.5%. For the same molecule, the Her2 level in test [3] is 88.5% (inactive). Besides, the differential viability (reversal) in test [7] (H69AR cells + 2 uM doxorubicin) is 11.5% (inactive).
`COc1ccc(S(=O)(=O)NC(CC(=O)N2CCC3(CC2)OCCO3)c2ccco2)cc1` (stereo unspecified): the inhibition in test [1] is 0% (inactive); in test [8], -8.77% (inactive); in test [9] it was -0.48% (inactive). Also, the viability was 134% in test [2]; 134% (inactive) in test [4]; 101% (inactive) in [5]; 93.9% (inactive) in test [6]; 88% in test [7] (setting [10]); 93.9% in test [7] (setting [11]). The Her2 level in test [3] was 106% (inactive). Besides, the differential viability (reversal) in test [7] (H69AR cells + 2 uM doxorubicin) is 5.91% (inactive).
On to `CCCCCCn1c(O)c(C=NC2CCN(Cc3ccccc3)CC2)c(=O)[nH]c1=O`, for which the results for the inhibition in [1], in [8] and in test [9] were 0% (inactive), -1.05% (inactive) and 4.84% (inactive), respectively. For the same molecule, the viability in [2] is 83%; in test [4], 83% (inactive); in [5] it was 72.3% (inactive); in test [6] it was 74.8% (inactive); in test [7] (setting [10]), 68.8%; in test [7] (setting [11]), 74.8%. Further, the Her2 level in test [3] is 67.5% (inactive). Moreover, in test [7] (H69AR cells + 2 uM doxorubicin), the differential viability (reversal) was 5.99% (inactive).
As to `Cc1ccc(C(=O)C2CN3CCC2CC3)cc1` (stereo unspecified), the inhibition was 0% (inactive) in test [1], -4.55% (inactive) in test [8] and 4.5% (inactive) in [9]. The viability in test [2] was 93%; in test [4], 93% (inactive); in test [5], 94.3% (inactive); in [6], 97.6% (inactive); in [7] (setting [10]), 93.3%; in test [7] (setting [11]), 97.6%. Besides, the Her2 level in [3] is 91% (inactive). In addition, in test [7] (H69AR cells + 2 uM doxorubicin), the differential viability (reversal) is 4.27% (inactive).
As for `COc1ccc(CN2CCN(c3ccccc3F)CC2)c(OC)c1`, the inhibition is 1% (inactive) in [1], -4.46% (inactive) in [8] and -0.98% (inactive) in test [9]. For the same molecule, the viability in [2] is 92%; in [4], 92% (inactive); in test [5] it was 91.1% (inactive); in [6], 128% (inactive); in [7] (setting [10]) it was 85.4%; in [7] (setting [11]) it was 128%. Besides, the Her2 level in test [3] was 88% (inactive). In [7] (H69AR cells + 2 uM doxorubicin), the differential viability (reversal) was 42.5% (inactive).
On to `CCCCn1c(O)c(C=NC2CCCCC2N)c(=O)[nH]c1=O` (stereo unspecified), for which the inhibition in test [1] was 0% (inactive); in test [8], -2.6% (inactive); in test [9] it was 1.43% (inactive). For the same molecule, the viability was 128% in [2]; 128% (inactive) in [4]; 92.6% (inactive) in [5]; 79.3% (inactive) in [6]; 74.4% in [7] (setting [10]); 79.3% in test [7] (setting [11]). Besides, the Her2 level in test [3] was 96.5% (inactive). For the same molecule, the differential viability (reversal) in [7] (H69AR cells + 2 uM doxorubicin) is 4.94% (inactive).
As for `O=C(c1ccc(CS(=O)(=O)c2ccccc2)o1)N1CCC2(CC1)OCCO2`, the inhibition in test [1] was 0% (inactive); in test [8], -2.11% (inactive); in test [9] it was -2.73% (inactive). In addition, the viability in test [2] was 90%; in test [4], 90% (inactive); in test [5], 96.5% (inactive); in test [6], 85% (inactive); in [7] (setting [10]) it was 92%; in [7] (setting [11]), 85%. In addition, the Her2 level in test [3] is 112% (inactive). For the same molecule, in [7] (H69AR cells + 2 uM doxorubicin), the differential viability (reversal) is -6.95% (inactive).
On to `CCOc1c(P(=S)(N(C)C)N(C)C)c(C)nn1-c1ccccc1`, for which the inhibition is 1% (inactive) in [1], -2.24% (inactive) in test [8] and -11% (inactive) in [9]. Moreover, the viability in test [2] is 83%; in test [4], 83% (inactive); in test [5] it was 98.6% (inactive); in [6], 101% (inactive); in [7] (setting [10]), 84.1%; in [7] (setting [11]), 101%. The Her2 level in [3] was 120% (inactive). For the same molecule, the differential viability (reversal) in test [7] (H69AR cells + 2 uM doxorubicin) is 17% (inactive).
